Converted amounts (≈) assume the structure as drawn.
Tests used:
Klebsiella pneumoniae [1] = test: Synergistic antibacterial activity against Klebsiella pneumoniae 729/1679 producing KPC-3 assessed as meropenem MIC at 4 ug/ml by broth microdilution method; format: functional; settings: dose 4 µg/ml
Summary of the method: (§1)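 Broth microdilution per CLSI guidelines, using custom frozen panels. […] Each partner drug was also tested alone. MICs were run in triplicate and the modal value is reported.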

Acinetobacter baumannii [2] = test: Synergistic antibacterial activity against Acinetobacter baumannii PR420 producing OXA-23/24/40 assessed as cefepime MIC at 4 ug/ml by broth microdilution method; format: functional; settings: dose 4 µg/ml
Acinetobacter baumannii [3] = test: Synergistic antibacterial activity against Acinetobacter baumannii PR408 producing OXA-24/40 assessed as cefepime MIC at 4 ug/ml by broth microdilution method; format: functional; settings: dose 4 µg/ml
Pseudomonas aeruginosa [4] = test: Synergistic antibacterial activity against Pseudomonas aeruginosa 715 assessed as meropenem MIC at 4 ug/ml by broth microdilution method; format: functional; settings: dose 4 µg/ml
Klebsiella pneumoniae [5] = test: Synergistic antibacterial activity against Klebsiella pneumoniae 1354/2241 producing KPC-3 assessed as cefepime MIC at 4 ug/ml by broth microdilution method; format: functional; settings: dose 4 µg/ml; summary of the method: as §1
Acinetobacter baumannii [6] = test: Synergistic antibacterial activity against ADC deleted Acinetobacter baumannii transfected with pWH1266 OXA-23 assessed as meropenem MIC at 4 ug/ml by broth microdilution method; format: functional; settings: dose 4 µg/ml
Klebsiella pneumoniae [7] = test: Synergistic antibacterial activity against Klebsiella pneumoniae 1108/1989 producing KPC-3 assessed as meropenem MIC at 4 ug/ml by broth microdilution method; format: functional; settings: dose 4 µg/ml; summary of the method: as §1
Pseudomonas aeruginosa [8] = test: Synergistic antibacterial activity against Pseudomonas aeruginosa 839 assessed as meropenem MIC at 4 ug/ml by broth microdilution method; format: functional; settings: dose 4 µg/ml
Klebsiella pneumoniae [9] = test: Synergistic antibacterial activity against Klebsiella pneumoniae 761/1723 producing KPC-3 assessed as cefepime MIC at 4 ug/ml by broth microdilution method; format: functional; settings: dose 4 µg/ml; summary of the method: as §1
Pseudomonas aeruginosa [10] = test: Antibacterial activity against Pseudomonas aeruginosa 839 by broth microdilution method; format: functional
Klebsiella pneumoniae [11] = test: Synergistic antibacterial activity against Klebsiella pneumoniae 972/1910 producing KPC-3 assessed as meropenem MIC at 4 ug/ml by broth microdilution method; format: functional; settings: dose 4 µg/ml
Klebsiella pneumoniae [12] = test: Synergistic antibacterial activity against Klebsiella pneumoniae 935/1884 producing KPC-3 assessed as cefepime MIC at 4 ug/ml by broth microdilution method; format: functional; settings: dose 4 µg/ml
Acinetobacter baumannii [13] = test: Synergistic antibacterial activity against Acinetobacter baumannii PR359 producing OXA-23 assessed as meropenem MIC at 4 ug/ml by broth microdilution method; format: functional; settings: dose 4 µg/ml
Acinetobacter baumannii [14] = test: Synergistic antibacterial activity against Acinetobacter baumannii PR363 producing OXA-23 assessed as meropenem MIC at 4 ug/ml by broth microdilution method; format: functional; settings: dose 4 µg/ml
Escherichia coli [15] = test: Antibacterial activity against Escherichia coli DH10B transfected with pBC SK (-) OXA-48 by broth microdilution method; format: functional
Klebsiella pneumoniae [16] = test: Synergistic antibacterial activity against Klebsiella pneumoniae 761/1723 producing KPC-3 assessed as meropenem MIC at 4 ug/ml by broth microdilution method; format: functional; settings: dose 4 µg/ml
Escherichia coli [17] = test: Synergistic antibacterial activity against Escherichia coli DH10B transfected with pBC SK (-) PDC-3 assessed as meropenem MIC at 4 ug/ml by broth microdilution method; format: functional; settings: dose 4 µg/ml; summary of the method: as §1
Klebsiella pneumoniae [18] = test: Antibacterial activity against Klebsiella pneumoniae jefferson 1775 producing OXA-48 by broth microdilution method; format: functional
Bacteria = test: Inhibition of bacteria ADC-7 assessed as half life using nitrocefin as substrate
Klebsiella pneumoniae [19] = test: Synergistic antibacterial activity against Klebsiella pneumoniae CAV 1543 producing OXA-48 assessed as cefepime MIC at 4 ug/ml by broth microdilution method; format: functional; settings: dose 4 µg/ml
Klebsiella pneumoniae [20] = test: Synergistic antibacterial activity against Klebsiella pneumoniae 1398/2291 producing KPC-3 assessed as meropenem MIC at 4 ug/ml by broth microdilution method; format: functional; settings: dose 4 µg/ml; summary of the method: as §1
Pseudomonas aeruginosa [21] = test: Synergistic antibacterial activity against Pseudomonas aeruginosa 776 assessed as meropenem MIC at 4 ug/ml by broth microdilution method; format: functional; settings: dose 4 µg/ml
Acinetobacter baumannii [22] = test: Synergistic antibacterial activity against ADC deleted Acinetobacter baumannii assessed as cefepime MIC at 8 ug/ml by broth microdilution method; format: functional; settings: dose 8 µg/ml
Klebsiella pneumoniae [23] = test: Synergistic antibacterial activity against Klebsiella pneumoniae 1398/2291 producing KPC-3 assessed as meropenem MIC at 8 ug/ml by broth microdilution method; format: functional; settings: dose 8 µg/ml; summary of the method: as §1
Acinetobacter baumannii [24] = test: Synergistic antibacterial activity against Acinetobacter baumannii PR363 producing OXA-23 assessed as cefepime MIC at 8 ug/ml by broth microdilution method; format: functional; settings: dose 8 µg/ml
Klebsiella pneumoniae [25] = test: Synergistic antibacterial activity against Klebsiella pneumoniae 977/1916 producing KPC-3 assessed as cefepime MIC at 8 ug/ml by broth microdilution method; format: functional; settings: dose 8 µg/ml
Pseudomonas aeruginosa [26] = test: Synergistic antibacterial activity against Pseudomonas aeruginosa 795 assessed as cefepime MIC at 8 ug/ml by broth microdilution method; format: functional; settings: dose 8 µg/ml
Klebsiella pneumoniae [27] = test: Synergistic antibacterial activity against Klebsiella pneumoniae 776/1742 producing KPC-2 assessed as cefepime MIC at 8 ug/ml by broth microdilution method; format: functional; settings: dose 8 µg/ml
Klebsiella pneumoniae [28] = test: Synergistic antibacterial activity against Klebsiella pneumoniae 11978 producing OXA-48 assessed as cefepime MIC at 8 ug/ml by broth microdilution method; format: functional; settings: dose 8 µg/ml; summary of the method: as §1
Acinetobacter baumannii [29] = test: Synergistic antibacterial activity against Acinetobacter baumannii PR440 producing OXA-23/24/40 assessed as cefepime MIC at 8 ug/ml by broth microdilution method; format: functional; settings: dose 8 µg/ml
Acinetobacter baumannii [30] = test: Synergistic antibacterial activity against ADC deleted Acinetobacter baumannii transfected with pWH1266 OXA-23 assessed as meropenem MIC at 8 ug/ml by broth microdilution method; format: functional; settings: dose 8 µg/ml
Summary of the method: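 Broth microdilution per CLSI guidelines in frozen panels. Test compound held at fixed 8 mg/L while the partner β-lactam concentration was increased. Run in triplicate; modal MIC reported.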

Acinetobacter baumannii [31] = test: Synergistic antibacterial activity against Acinetobacter baumannii PR476 producing OXA-24/40 assessed as meropenem MIC at 8 ug/ml by broth microdilution method; format: functional; settings: dose 8 µg/ml
Klebsiella pneumoniae [32] = test: Synergistic antibacterial activity against Klebsiella pneumoniae 972/1910 producing KPC-3 assessed as cefepime MIC at 8 ug/ml by broth microdilution method; format: functional; settings: dose 8 µg/ml
Acinetobacter baumannii [33] = test: Synergistic antibacterial activity against Acinetobacter baumannii PR319 producing OXA-23/24/40 assessed as meropenem MIC at 8 ug/ml by broth microdilution method; format: functional; settings: dose 8 µg/ml
Pseudomonas aeruginosa [34] = test: Synergistic antibacterial activity against Pseudomonas aeruginosa 715 assessed as meropenem MIC at 8 ug/ml by broth microdilution method; format: functional; settings: dose 8 µg/ml
Klebsiella pneumoniae [35] = test: Synergistic antibacterial activity against Klebsiella pneumoniae NY BS producing OXA-232 assessed as cefepime MIC at 8 ug/ml by broth microdilution method; format: functional; settings: dose 8 µg/ml
Escherichia coli [36] = test: Synergistic antibacterial activity against Escherichia coli DH10B transfected with pBC SK (-) KPC-3 assessed as cefepime MIC at 8 ug/ml by broth microdilution method; format: functional; settings: dose 8 µg/ml
Acinetobacter baumannii [37] = test: Synergistic antibacterial activity against Acinetobacter baumannii PR474 producing OXA-23/24/40 assessed as meropenem MIC at 8 ug/ml by broth microdilution method; format: functional; settings: dose 8 µg/ml
Klebsiella pneumoniae [38] = test: Synergistic antibacterial activity against Klebsiella pneumoniae 972/1910 producing KPC-3 assessed as meropenem MIC at 8 ug/ml by broth microdilution method; format: functional; settings: dose 8 µg/ml

SMILES | MIC (Klebsiella pneumoniae [1]) | MIC (Acinetobacter baumannii [2]) | MIC (Acinetobacter baumannii [3]) | MIC (Pseudomonas aeruginosa [4]) | MIC (Klebsiella pneumoniae [5]) | MIC (Acinetobacter baumannii [6]) | MIC (Klebsiella pneumoniae [7]) | MIC (Pseudomonas aeruginosa [8]) | MIC (Klebsiella pneumoniae [9]) | MIC (Pseudomonas aeruginosa [10]) | MIC (Klebsiella pneumoniae [11]) | MIC (Klebsiella pneumoniae [12]) | MIC (Acinetobacter baumannii [13]) | MIC (Acinetobacter baumannii [14]) | MIC (Escherichia coli [15]) | MIC (Klebsiella pneumoniae [16]) | MIC (Escherichia coli [17]) | T1/2 (Bacteria) | MIC (Klebsiella pneumoniae [19]) | MIC (Klebsiella pneumoniae [20]) | further results
NC(=O)[C@@H]1CC[C@@H]2CN1C(=O)N2OS(=O)(=O)[O-].[Na+] [AVIBACTAM SODIUM] | ≤ 0.12 µg/mL | > 16 µg/mL | > 16 µg/mL | 16 µg/mL | ≤ 0.12 µg/mL | > 16 µg/mL | ≤ 0.12 µg/mL | 1 µg/mL | ≤ 0.12 µg/mL | > 16 µg/mL | ≤ 0.12 µg/mL | ≤ 0.12 µg/mL | > 16 µg/mL | > 16 µg/mL | > 16 µg/mL | ≤ 0.12 µg/mL | ≤ 0.12 µg/mL | 33 min | 0.25 µg/mL | ≤ 0.12 µg/mL | MIC (Klebsiella pneumoniae [18]): > 16 µg/mL
O.O=C(NC1CCNCC1)[C@@H]1CC[C@@H]2CN1C(=O)N2OS(=O)(=O)O [RELEBACTAM] | ≤ 0.12 µg/mL | > 16 µg/mL | 16 µg/mL | 16 µg/mL | ≤ 0.12 µg/mL | > 16 µg/mL | ≤ 0.12 µg/mL | 1 µg/mL | ≤ 0.12 µg/mL | > 16 µg/mL | ≤ 0.12 µg/mL | ≤ 0.12 µg/mL | > 16 µg/mL | > 16 µg/mL | > 16 µg/mL | ≤ 0.12 µg/mL | ≤ 0.12 µg/mL | 39 min | 2 µg/mL | ≤ 0.12 µg/mL | MIC (Pseudomonas aeruginosa [21]): > 16 µg/mL; MIC (Klebsiella pneumoniae [18]): > 16 µg/mL
O=C(NNC(=O)[C@@H]1CC[C@@H]2CN1C(=O)N2OS(=O)(=O)O)[C@@H]1CCCNC1 [ZIDEBACTAM] | ≤ 0.12 µg/mL | > 16 µg/mL | 8 µg/mL |  | ≤ 0.12 µg/mL | > 16 µg/mL | ≤ 0.12 µg/mL | 0.5 µg/mL | ≤ 0.12 µg/mL | 8 µg/mL (≈ 20.4 µM) | ≤ 0.12 µg/mL | ≤ 0.12 µg/mL | > 16 µg/mL | > 16 µg/mL |  | ≤ 0.12 µg/mL | ≤ 0.12 µg/mL | 11 min | ≤ 0.12 µg/mL | ≤ 0.12 µg/mL | MIC (Acinetobacter baumannii [22]): 0.5 µg/mL; MIC (Klebsiella pneumoniae [23]): ≤ 0.12 µg/mL; MIC (Acinetobacter baumannii [24]): 8 µg/mL; MIC (Klebsiella pneumoniae [25]): ≤ 0.12 µg/mL; MIC (Pseudomonas aeruginosa [26]): 16 µg/mL; MIC (Pseudomonas aeruginosa [21]): 16 µg/mL; MIC (Klebsiella pneumoniae [27]): ≤ 0.12 µg/mL; MIC (Klebsiella pneumoniae [28]): ≤ 0.12 µg/mL; MIC (Acinetobacter baumannii [29]): > 16 µg/mL; MIC (Acinetobacter baumannii [30]): > 16 µg/mL; MIC (Acinetobacter baumannii [31]): 0.25 µg/mL; MIC (Klebsiella pneumoniae [32]): ≤ 0.12 µg/mL; MIC (Acinetobacter baumannii [33]): > 16 µg/mL; MIC (Pseudomonas aeruginosa [34]): 8 µg/mL; MIC (Klebsiella pneumoniae [35]): ≤ 0.12 µg/mL; MIC (Escherichia coli [36]): ≤ 0.12 µg/mL; MIC (Acinetobacter baumannii [37]): > 16 µg/mL; MIC (Klebsiella pneumoniae [38]): ≤ 0.12 µg/mL
